Converted amounts (≈) assume the structure as drawn. The source made the active and inactive calls. The calls are words filed in the database; no cut-off is given here. A value given as a limit tells only on which side of the number the result lay.

The term inhibition denotes the relative decrease from the control value, in per cent. In general, CC50 refers to the concentration that lowers cell viability or growth by half. As a reminder, the solubility (kinetic) is the concentration staying in solution when a stock, usually in DMSO, is diluted into the medium.

Series [1] addresses T1, Proteinase-activated receptor 1 (Homo sapiens) (UniProt P25116).
T1 sequence (whole entry): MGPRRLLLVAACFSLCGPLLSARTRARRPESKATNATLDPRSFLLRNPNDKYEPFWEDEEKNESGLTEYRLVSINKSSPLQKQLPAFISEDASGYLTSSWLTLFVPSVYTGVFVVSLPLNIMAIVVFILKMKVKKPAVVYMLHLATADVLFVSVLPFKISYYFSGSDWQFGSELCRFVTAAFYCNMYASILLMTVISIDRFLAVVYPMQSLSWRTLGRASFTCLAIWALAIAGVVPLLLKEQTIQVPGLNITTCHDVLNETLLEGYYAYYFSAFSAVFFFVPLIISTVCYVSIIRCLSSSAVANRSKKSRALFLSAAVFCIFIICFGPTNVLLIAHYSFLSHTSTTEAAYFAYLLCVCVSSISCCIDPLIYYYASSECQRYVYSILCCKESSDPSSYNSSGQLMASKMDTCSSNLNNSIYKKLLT
As to the kind of experiment: Negative allosteric modulation of PAR1 in human EAhy926 cells assessed as reduction in TFLLRN-NH2-induced intracellular calcium mobilization at 10 uM incubated for 15 mins followed by TFLLRN-NH2 addition by Fluo-4-AM dye based fluorescence assay relative to control. Type of series: functional, cell-based. The method, boiled down:
(§1)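 Adherent EA.hy926 endothelial cells in 96-well format, intracellular Ca2+ mobilization triggered by PAR1 agonist TFLLRN-NH2 at 5 µM; single-point % inhibition at 10 µM (n = 4 wells, SEM); 7-point concentration-response curves, 3 wells per concentration, pIC50 from 4-variable non-linear regression; average IC50 ± SEM over independent assays.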
On the technique in general: A change in cytosolic calcium serves as a functional read-out for many receptors and channels.

The target of series [2] is Translocator protein (Rattus norvegicus) (UniProt P16257). As to the kind of experiment: Inhibition of rat PBR at 10 uM.
The target of series [3] is T1, Proteinase-activated receptor 1 (Homo sapiens). As to the kind of experiment: Reversible inhibition of PAR1 in human EAhy926 cells assessed as reduction in TFLLRN-NH2-induced intracellular calcium mobilization at 10 uM incubated for 15 mins and washed in buffer followed by TFLLRN-NH2 addition by Fluo-4-AM dye based fluorescence assay relative to control. Type of series: functional, cell-based.

The subject of series [4] is HUVEC (human). Description: Antiinflammatory activity in human HUVEC cells assessed as inhibition of TNFalpha-induced TF expression at 10 uM preincubated for 1 hr followed by TNFalpha addition and measured after 3 hrs by qPCR analysis. In general terms: In qPCR the cycle at which signal appears reflects the starting amount.
Series [5] concerns the target Sodium-dependent noradrenaline transporter (Homo sapiens) (UniProt P23975). Description: Inhibition of NET receptor (unknown origin) at 10 uM.
The subject of series [6] is HepG2. Description: Cytotoxicity against human HepG2 cells assessed as reduction in cell viability. In kind it is cell-based. In a few lines: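 Human HepG2 cells; cytotoxicity reported as CC50.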
The nature of series [7]: Stability in mouse plasma at 20 uM measured at 4 hrs by LC-MS analysis. In kind it is ADME, cell-free. The method, boiled down: (§2)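 Compound incubated in mouse or human plasma; % parent remaining at 4 h.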
The nature of series [8]: Solubility in 2.5% DMSO. Type of series: physicochemical. The method, boiled down:
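Kinetic aqueous solubility assay with 2.5% DMSO.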

The target in series [9] is T1, Proteinase-activated receptor 1 (Homo sapiens). As to the kind of experiment: Negative allosteric modulation of PAR1 in human EAhy926 cells assessed as reduction in TFLLRN-NH2-induced intracellular calcium mobilization at 0.0316 to 3.16 uM incubated for 15 mins followed by TFLLRN-NH2 addition by Fluo-4-AM dye based fluorescence assay relative to control.
A short description of series [10]: Stability in human plasma at 20 uM measured at 4 hrs by LC-MS analysis. In kind it is ADME, cell-free. In a few lines:
as §2

Series [11] addresses T2, Proteinase-activated receptor 1 (Homo sapiens, UniProt P25116).
T2 sequence (P25116 whole entry): T1 sequence (whole entry)
As to the kind of experiment: Negative allosteric modulation of PAR1 in human EAhy926 cells assessed as reduction in TFLLRN-NH2-induced intracellular calcium mobilization incubated for 15 mins followed by TFLLRN-NH2 addition by Fluo-4-AM dye based fluorescence assay. Type of series: functional, cell-based. In a few lines: as §1

The subject of series [12] is Platelet. As to the kind of experiment: Antiplatelet activity in human washed platelets assessed as inhibition of SFLLRN-NH2-induced platelet aggregation at 10 uM incubated for 2 mins followed by SFLLRN-NH2 addition and monitored for 5 mins by lumi-aggregometery.
Series [13] addresses Proteinase-activated receptor 2 (Homo sapiens) (UniProt P55085). Description: Negative allosteric modulation of PAR2 in human EAhy926 cells assessed as reduction in SLIGKV-NH2-induced intracellular calcium mobilization at 0.316 to 10 uM incubated for 15 mins followed by TFLLRN-NH2 addition by Fluo-4-AM dye based fluorescence assay relative to control. In kind it is functional, cell-based.

Series [14] can be described thus: Stability in human microsomes for 1 hr. In kind it is ADME, Microsome. The note with it: read-out: Stability. In a few lines: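 Human liver microsomes, % remaining after 1 h.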
Series [15] addresses Beta-3 adrenergic receptor (Homo sapiens) (UniProt P13945). Description: Inhibition of beta3 adrenoceptor (unknown origin) at 10 uM by radio ligand binding assay.
Series [16] concerns the target Beta-1 adrenergic receptor (Homo sapiens) (UniProt P08588). Description: Inhibition of beta1 adrenoceptor (unknown origin) at 10 uM by radio ligand binding assay.
Series [17] can be described thus: Stability in human plasma at 10 uM measured at 4 hrs by LC-MS analysis. In kind it is ADME, cell-free. In a few lines: as §2
The nature of series [18]: Stability in mouse plasma at 10 uM measured at 4 hrs by LC-MS analysis. Type of series: ADME, cell-free. In a few lines:
as §2

For series [19], the target named is T1, Proteinase-activated receptor 1 (Homo sapiens). Description: Negative allosteric modulation of PAR1 in human EAhy926 cells assessed as reduction in TFLLRN-NH2-induced intracellular calcium mobilization incubated for 15 mins followed by TFLLRN-NH2 addition by Fluo-4-AM dye based fluorescence assay relative to control. In kind it is functional, cell-based. In a few lines:
as §1

The target is the same in series [20]. As to the kind of experiment: Negative allosteric modulation of PAR1 in human EAhy926 cells assessed as reduction in TFLLRN-NH2-induced intracellular calcium mobilization at 31.6 uM incubated for 15 mins followed by TFLLRN-NH2 addition by Fluo-4-AM dye based fluorescence assay relative to control. In kind it is functional, cell-based.
Series [21] shares this target. As to conditions: 0.316 uM.

Sequence of Proteinase-activated receptor 2 (Homo sapiens) (P55085 whole entry): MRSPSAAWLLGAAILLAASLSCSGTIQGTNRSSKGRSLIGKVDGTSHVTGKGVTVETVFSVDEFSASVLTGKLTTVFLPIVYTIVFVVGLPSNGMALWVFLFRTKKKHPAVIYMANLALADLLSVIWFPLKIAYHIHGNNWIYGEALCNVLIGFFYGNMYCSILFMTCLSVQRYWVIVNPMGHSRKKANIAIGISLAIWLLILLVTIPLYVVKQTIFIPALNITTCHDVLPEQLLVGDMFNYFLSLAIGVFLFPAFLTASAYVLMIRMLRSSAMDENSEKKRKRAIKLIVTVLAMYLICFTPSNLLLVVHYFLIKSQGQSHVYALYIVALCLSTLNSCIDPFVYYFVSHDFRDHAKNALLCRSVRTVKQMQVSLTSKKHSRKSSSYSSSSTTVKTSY
Sequence of Translocator protein (Rattus norvegicus) (P16257 whole entry, looked up): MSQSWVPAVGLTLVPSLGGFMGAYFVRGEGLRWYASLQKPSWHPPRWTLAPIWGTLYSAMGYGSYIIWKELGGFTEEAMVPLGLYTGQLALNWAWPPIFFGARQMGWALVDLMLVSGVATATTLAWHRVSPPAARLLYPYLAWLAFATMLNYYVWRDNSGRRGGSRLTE
Sequence of Sodium-dependent noradrenaline transporter (Homo sapiens) (P23975 whole entry): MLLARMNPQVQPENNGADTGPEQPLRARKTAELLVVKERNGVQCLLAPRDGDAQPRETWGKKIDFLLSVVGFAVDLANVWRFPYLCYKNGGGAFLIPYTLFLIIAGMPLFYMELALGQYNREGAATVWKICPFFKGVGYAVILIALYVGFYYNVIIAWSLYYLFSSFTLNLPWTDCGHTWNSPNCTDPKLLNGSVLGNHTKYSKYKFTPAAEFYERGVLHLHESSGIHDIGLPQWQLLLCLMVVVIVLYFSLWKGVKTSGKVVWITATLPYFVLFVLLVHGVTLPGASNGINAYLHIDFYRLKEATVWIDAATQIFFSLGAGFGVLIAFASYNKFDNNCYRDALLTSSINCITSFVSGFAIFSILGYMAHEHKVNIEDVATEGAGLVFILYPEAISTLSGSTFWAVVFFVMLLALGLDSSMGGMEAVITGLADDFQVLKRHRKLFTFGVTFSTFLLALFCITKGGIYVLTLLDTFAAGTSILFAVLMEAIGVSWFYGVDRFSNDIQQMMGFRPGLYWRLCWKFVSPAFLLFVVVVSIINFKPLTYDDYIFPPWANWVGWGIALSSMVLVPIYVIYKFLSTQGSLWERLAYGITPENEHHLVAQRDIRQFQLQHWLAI
Sequence of Beta-1 adrenergic receptor (Homo sapiens) (P08588 whole entry, looked up): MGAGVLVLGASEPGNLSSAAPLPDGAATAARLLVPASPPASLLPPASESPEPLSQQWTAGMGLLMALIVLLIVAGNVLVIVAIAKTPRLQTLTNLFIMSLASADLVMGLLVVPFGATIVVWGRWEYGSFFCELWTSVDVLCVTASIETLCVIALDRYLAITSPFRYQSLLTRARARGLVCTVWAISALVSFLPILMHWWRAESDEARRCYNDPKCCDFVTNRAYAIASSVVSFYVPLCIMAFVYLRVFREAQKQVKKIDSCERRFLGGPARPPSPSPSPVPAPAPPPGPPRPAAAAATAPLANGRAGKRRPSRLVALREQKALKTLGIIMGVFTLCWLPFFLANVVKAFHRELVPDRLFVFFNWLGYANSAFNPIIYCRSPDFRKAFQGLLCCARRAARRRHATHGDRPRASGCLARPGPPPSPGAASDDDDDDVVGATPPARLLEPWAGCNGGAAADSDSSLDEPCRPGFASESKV
Sequence of Beta-3 adrenergic receptor (Homo sapiens) (P13945 whole entry, looked up): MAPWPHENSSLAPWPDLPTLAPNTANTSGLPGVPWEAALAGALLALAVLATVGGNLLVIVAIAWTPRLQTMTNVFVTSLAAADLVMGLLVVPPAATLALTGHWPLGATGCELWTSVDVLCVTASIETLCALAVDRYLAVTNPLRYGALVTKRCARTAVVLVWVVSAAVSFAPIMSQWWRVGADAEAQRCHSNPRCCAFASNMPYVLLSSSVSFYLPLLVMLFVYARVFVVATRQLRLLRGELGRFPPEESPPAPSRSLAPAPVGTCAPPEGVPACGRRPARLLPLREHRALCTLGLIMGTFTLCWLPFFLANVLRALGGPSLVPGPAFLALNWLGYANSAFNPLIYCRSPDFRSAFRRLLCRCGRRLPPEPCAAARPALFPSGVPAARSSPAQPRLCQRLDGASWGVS

Turning to `COCC(=O)Nc1cccc(NC(=O)c2ccccc2Br)c1`, the inhibition in series [1] was 38%.

For `O=C(Nc1cccc(NC(=O)c2ccccc2Br)c1)c1cnco1`, the inhibition in [2] is 67%; in series [5] it was 31%; in [1] it was 90%. The inhibition entry in series [3], in series [4] and in series [9] was “Active” each time. Moreover, the cytotoxic concentration (CC50) in series [6] was above 150000 nM. Besides, the Stability was 32% in [7] and 97% in series [10]. Besides, the kinetic solubility in series [8] turned out to be 17 µM (≈ 6.57 µg/mL). Moreover, the IC50 in [11] (read-out: IC50) came to 370 nM. Besides, the inhibition at 10 µM in series [12] is 100%. In addition, the inhibition entry in series [13] was “inactive”. For the same compound, the remaining at 1 h in series [14] is 99%.

As for `CC(C)(C)OC(=O)N1CCC[C@H]1C(=O)Nc1cccc(NC(=O)c2ccccc2Br)c1`, the inhibition in [1] was -8%.

As for `CCCC(=O)Nc1cccc(NC(=O)c2ccccc2Br)c1`, the results for the inhibition in series [2], in series [15] and in [16] were 84%, 32% and 49%, respectively. The inhibition entry in series [3] and in series [4] was “Active” throughout. In [6], the CC50 is above 150000 nM. In addition, the solubility (kinetic) in series [8] came to 24 µM (≈ 8.67 µg/mL). In addition, the Stability is on record as 79% in [17] and below 1% in [18]. Also, the IC50 in series [11] (read-out: IC50) stood at 570 nM. In addition, the inhibition at 10 µM in series [12] was 100%. Moreover, the inhibition result in series [13] is “inactive”. In [14], the remaining at 1 h came out at 99%.

As to `CCC(=O)Nc1cccc(NC(=O)c2ccccc2Br)c1`, the inhibition in series [1] was 54%.

Regarding `COCCNc1cccc(NC(=O)c2ccccc2Br)c1`, the inhibition in series [1] is 43%.

Regarding `COC(=O)Nc1cccc(NC(=O)c2ccccc2Br)c1`, the inhibition in series [1] is 42%.

In the case of `CCC(O)C(=O)Nc1cccc(NC(=O)c2ccccc2Br)c1` (stereo not drawn), the inhibition in series [1] was 21%.

As to `O=C(Nc1cccc(NC(=O)c2ccccc2Br)c1)c1ccccc1`, the inhibition in series [1] amounted to 58%.

For `CCCCC(=O)Nc1cccc(NC(=O)c2ccccc2Br)c1`, the inhibition in series [1] was 23%.

`CC(C)CC(=O)Nc1cccc(NC(=O)c2ccccc2Br)c1`: in series [1], the inhibition was 82%.

Turning to `CC(C)(C)OC(=O)N1CCC[C@@H]1C(=O)Nc1cccc(NC(=O)c2ccccc2Br)c1`, the inhibition in series [1] was found to be 65%.

On to `CCCNC(=O)c1cccc(NC(=O)c2ccccc2Br)c1`, for which the results for the inhibition in series [19] and in series [1] were 50% and 63%, respectively. In addition, the IC50 in series [11] (read-out: IC50) was 220 nM.

In the case of `COC(=O)CC(=O)Nc1cccc(NC(=O)c2ccccc2Br)c1`, the inhibition in series [1] worked out at 11%.

In the case of `CC(C)[C@H](O)C(=O)Nc1cccc(NC(=O)c2ccccc2Br)c1`, the inhibition in series [1] worked out at 48%.

Consider `O=C(Nc1cccc(NC(=O)C2CCOC2)c1)c1ccccc1Br` (stereo not drawn), for which the inhibition in series [1] was determined as 44%.

Consider `O=C(Nc1cccc(NC(=O)c2ccccc2Br)c1)c1cocn1`, for which, in series [3], the inhibition entry was “Active”. Also, the inhibition was 50% in series [20] and 82% in series [1]. For the same compound, the IC50 in [11] (read-out: IC50) is 420 nM. Further, in series [13], the inhibition result is “inactive”.

As to `O=C(Nc1cccc(NC(=O)c2ccccc2Br)c1)c1ccco1`, in series [3], the inhibition result was “Active”. The inhibition in series [1] was 92%. Further, the IC50 in [11] (read-out: IC50) is 320 nM. Besides, the inhibition result in series [13] was “inactive”.

With `CC(C)[C@@H](O)C(=O)Nc1cccc(NC(=O)c2ccccc2Br)c1`, in series [1], the inhibition is 25%.

On to `O=C(CC(F)(F)F)Nc1cccc(NC(=O)c2ccccc2Br)c1`, for which, in [3], the inhibition entry was “Active”. The inhibition in [1] was 88%. Moreover, the IC50 in series [11] (read-out: IC50) worked out at 380 nM. Besides, the inhibition result in series [13] is “inactive”.

As to `CCOC(=O)Nc1cccc(NC(=O)c2ccccc2Br)c1`, the inhibition in series [1] amounted to 60%.

In the case of `COC(C)C(=O)Nc1cccc(NC(=O)c2ccccc2Br)c1` (stereo not drawn), the inhibition in series [1] was 58%.

Consider `CCCN(CCC)c1cccc(NC(=O)c2ccccc2Br)c1`, for which the inhibition in series [1] was found to be 13%.

`CCOC(=O)N[C@@H]1CC[C@@H]2[C@@H](C1)C[C@H]1C(=O)O[C@H](C)[C@H]1[C@H]2/C=C/c1ccc(-c2cccc(F)c2)cn1`: the inhibition entry in series [3] and in series [13] was “inactive” each time. In addition, the inhibition in [21] was above 75%.

Consider `O=C(O)CC(=O)Nc1cccc(NC(=O)c2ccccc2Br)c1`, for which the inhibition in series [1] was 37%.

On to `C#CCCC(=O)Nc1cccc(NC(=O)c2ccccc2Br)c1`, for which the IC50 in [11] (read-out: pIC50 (converted)) is above 10000 nM.

For the compound `COCCC(=O)Nc1cccc(NC(=O)c2ccccc2Br)c1`, in [1], the inhibition was 39%.

Take `CN(C)CC(=O)Nc1cccc(NC(=O)c2ccccc2Br)c1`: in [1], the inhibition was determined as 3%.

`CCCCNc1cccc(NC(=O)c2ccccc2Br)c1`: the inhibition entry in series [3] was “Active”. The inhibition in [1] was found to be 85%. In series [13], the inhibition entry is “inactive”.

As for `O=C(Nc1cccc(NC(=O)C2CCCC2)c1)c1ccccc1Br`, in series [1], the inhibition was 65%.

Consider `CCCCOc1cccc(NC(=O)c2ccccc2Br)c1`, for which the inhibition in [1] was found to be 57%.

Consider `CCCNCc1cccc(NC(=O)c2ccccc2Br)c1`, for which the inhibition in series [1] came to 17%.

On to `O=C(Nc1cccc(NC(=O)[C@H]2CCCN2)c1)c1ccccc1Br`, for which the inhibition in series [1] worked out at 63%.

For the compound `CCC(C)C(=O)Nc1cccc(NC(=O)c2ccccc2Br)c1` (stereo not drawn), in series [1], the inhibition stood at 27%.

On to `NC(=O)CC(=O)Nc1cccc(NC(=O)c2ccccc2Br)c1`, for which the inhibition in series [1] came out at 36%.

For the compound `O=C(Nc1cccc(NC(=O)[C@@H]2CCCN2)c1)c1ccccc1Br`, the inhibition in [1] worked out at 4%.

As for `O=C(Nc1cccc(NC(=O)C2CCCO2)c1)c1ccccc1Br` (stereo not drawn), the inhibition in series [1] stood at 42%.

(Values after ChEMBL document CHEMBL4346742, “The parmodulin NRD-21 is an allosteric inhibitor of PAR1 Gq signaling with improved anti-inflammatory activity and stability” (Bioorg Med Chem, 2019).)
